Drawing on ChEMBL document CHEMBL1122247, “2-(6-carboxyhexyl)cyclopentanone hexylhydrazone. A potent and time-dependent inhibitor of platelet aggregation” (1983), this text covers Inhibition, inhibition and time to complete inhibition for three molecules.

A short description of assay [1]: Tested for effect of plasma containing platelets (PRP) against arachidonic acid (500 uM) at 25 uM concentration. It counts as functional, Homo sapiens. The method, boiled down: (§1)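 Human platelet-rich plasma was pretreated 1 min with 25–100 μM agent, then challenged with arachidonic acid (500 μM) or U46619 (1 μM). Aggregation was followed turbidimetrically (Born) at 37 °C. Percent inhibition versus vehicle controls was read 3 min after agonist. Results are mean ± SEM from at least three separate blood donors.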

Assay [2] is described as follows: Tested for effect of plasma containing platelets (PRP) against arachidonic acid (500 uM) at 50 uM concentration. The assay is classed as functional, Homo sapiens. In outline:
as §1

The nature of assay [3]: Tested for effect of plasma containing platelets (PRP) against U-46,619 (1 uM) at 100 uM concentration. It counts as functional, Homo sapiens. In outline:
as §1

Assay [4] in a line: Tested for effect of plasma containing platelets (PRP) against U-46,619 (1 uM) at 50 uM concentration. The assay is classed as functional, Homo sapiens. The method, boiled down: as §1
A short description of assay [5]: Tested for effect of plasma containing platelets (PRP) against arachidonic acid (500 uM) at 100 uM concentration. The assay is classed as functional, Homo sapiens. In outline: as §1
Assay [6] is described as follows: Tested for effect of plasma containing platelets (PRP) against U-46,619 (1 uM) at 25 uM concentration. The assay is classed as functional, Homo sapiens. The method, boiled down:
as §1

Assay [7] can be described thus: Tested for effect of plasma containing platelets (PRP) against PGH-2 at 0.6 uM concentration. It counts as functional. The settings on record: Homo sapiens.
The nature of assay [8]: Tested for effect of plasma containing platelets (PRP) against ADP at 100 uM concentration. It counts as functional. The settings on record: Homo sapiens. The method, boiled down:
(§2)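 In human PRP, 100 μM hydrazone was tested against aggregation induced by U46619 (1–3 μM) or ADP (5 μM). Aggregation was measured by the Born turbidimetric method at 37 °C over 3 min. Reagents were added as 10-μL aliquots per mL of PRP. Percent inhibition is averaged over nine donors.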

Assay [9] is described as follows: Tested for effect of plasma containing platelets (PRP) against platelet free plasma at 500 uM concentration. It counts as functional. The settings on record: Homo sapiens. In outline:
(§3)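 Hydrazone in ethanol was added to platelet-free plasma (100 μM final) and stirred. At 10-min intervals up to 1 h, aliquots were transferred to PRP (1 μM final). Aggregation to 500 μM arachidonic acid was then measured turbidimetrically at 37 °C. Controls had hydrazone added directly to PRP; seven donors.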

A short description of assay [10]: Tested for effect of plasma containing platelets (PRP) against U-46,619 at 100 uM concentration. The assay is classed as functional. The settings on record: Homo sapiens. The method, boiled down: as §2
The nature of assay [11]: Time to complete inhibition of arachidonic acid (500 uM)-induced aggregation in platelet-rich plasma (PRP). The settings on record: Homo sapiens.
Assay [12] is described as follows: Tested for effect of […] against PGH-2 at 100 uM concentration. It counts as functional. The settings on record: Homo sapiens, Plasma.
Assay [13] in a line: Tested for effect of plasma containing platelets (PRP) against platelet free plasma at 1 uM concentration. It counts as functional. The settings on record: Homo sapiens. The method, boiled down: as §3
Assay [14] can be described thus: Tested for effect of plasma containing platelets (PRP) against arachidonic acid at 1 uM concentration. The assay is classed as functional. The settings on record: Homo sapiens.
Assay [15] is described as follows: Tested for effect of plasma containing platelets (PRP) against arachidonic acid at 0.1 uM concentration. The settings on record: Homo sapiens. It counts as functional.

In general, Inhibition refers to the percentage by which the read-out fell short of the control. Lower therefore signals a response near the control. On to `CCCCCC(=O)N/N=C1\CCCC1CCCCCCC(=O)O` (stereo not drawn), for which the Inhibition in assay [1] was 8%; in assay [2], 17%; in [3] it was 30%; in [4], 6%; in assay [5], 98%.
With `CCCCCCCN[C@H]1CCC[C@@H]1CCCCCCC(=O)O` (relative stereo), the Inhibition in assay [1] was 100%; in assay [6], 76%; in assay [2] it was 100%; in assay [4], 98%.
As usually defined, the inhibition is the change of the read-out against control, counted positive when it falls. A high value points to a strong effect. In assay [7], `CCCCCCN/N=C1\CCCC1CCCCCCC(=O)O` (stereo not drawn) came in with an inhibition at 0.6 µM of 6%. Also, the inhibition at 100 µM in assay [8] is 6%; in assay [10], 4%; in assay [12] it was 89%. In [9], this molecule gave an inhibition at 500 µM of 100%. In addition, the time to complete inhibition at 500 µM in assay [11] came to 27 min. Further, the inhibition at 1 µM in assay [13] is 29%; in assay [14] it was 99%. The molecule also had an inhibition at 0.1 µM in [15] of 44%.
